Consider five compounds from ChEMBL document CHEMBL1150393, “Evaluation of radiolabeled (hetero)aromatic analogues of N-(2-diethylaminoethyl)-4-iodobenzamide for imaging and targeted radionuclide therapy of melanoma” (J Med Chem, 2008).

What all share (type): ADME, organism-based
Conditions in all cases: in vivo

Series [1] is described as follows: Biodistribution in glandula seminalis of C57BL/6 mouse bearing mouse B16-F0 cells at 0.74 to 0.92 MBq, iv after 3 hrs. The method, boiled down:
(§1)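 Male C57BL6 mice with s.c. left-flank B16-F0 melanoma (5 × 10⁵ cells in PBS). Two mice per time point frozen in liquid nitrogen after CO₂ sacrifice. Eight 40 µm whole-body cryosections per mouse read by multiwire proportional counter. cpm/mm² converted to kBq/g and expressed as %ID/g.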

The nature of series [2]: Biodistribution in gall bladder of C57BL/6 mouse bearing mouse B16-F0 cells at 0.74 to 0.92 MBq, iv after 1 hr. The method, boiled down: as §1
Series [3] is described as follows: Biodistribution in glandula seminalis of C57BL/6 mouse bearing mouse B16-F0 cells at 0.74 to 0.92 MBq, iv after 6 hrs. The method, boiled down:
as §1

Series [4] in a line: Biodistribution in glandula seminalis of C57BL/6 mouse bearing mouse B16-F0 cells at 0.74 to 0.92 MBq, iv after 1 hr. The method, boiled down: as §1
Series [5] is described as follows: Biodistribution in intestinal content of C57BL/6 mouse bearing mouse B16-F0 cells at 0.74 to 0.92 MBq, iv after 72 hrs. An outline of the steps:
as §1

Series [6] is described as follows: Ratio of drug level in tumor to brain of C57BL/6 mouse bearing mouse B16-F0 cells at 0.74 to 0.92 MBq, iv after 72 hrs. An outline of the steps: (§2)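 Tumour and organ radioactive concentrations came from whole-body cryosection counting (40 µm slices, eight per mouse, two mice per time) after tail-vein injection of the [¹²⁵I]-labelled compound (0.1 µmol) into male C57BL6 mice bearing s.c. B16-F0 melanoma. Each value is the ratio of the tumour concentration to the organ concentration.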

A short description of series [7]: Ratio of drug level in tumor to brain of C57BL/6 mouse bearing mouse B16-F0 cells at 0.74 to 0.92 MBq, iv after 24 hrs. The method, boiled down: as §2
Series [8] relates to Brain. Put plainly: Biodistribution in brain of C57BL/6 mouse bearing mouse B16-F0 cells at 0.74 to 0.92 MBq, iv after 72 hrs. The method, boiled down:
as §1

The subject of series [9] is Brain. Put plainly: Biodistribution in brain of C57BL/6 mouse bearing mouse B16-F0 cells at 0.74 to 0.92 MBq, iv after 24 hrs. The method, boiled down: as §1
Another series has as its system Bone marrow. Put plainly: Biodistribution in bone marrow of C57BL/6 mouse bearing mouse B16-F0 cells at 0.74 to 0.92 MBq, iv after 1 hr. The method, boiled down:
as §1

Series [10] in a line: Ratio of drug level in tumor to liver of C57BL/6 mouse bearing mouse B16-F0 cells at 0.74 to 0.92 MBq, iv after 72 hrs. An outline of the steps:
as §2

The subject of another series is Liver. The series can be described thus: Biodistribution in liver of C57BL/6 mouse bearing mouse B16-F0 cells at 0.74 to 0.92 MBq, iv after 72 hrs. An outline of the steps: as §1
For another series, the system named is Kidney. Put plainly: Biodistribution in kidney of C57BL/6 mouse bearing mouse B16-F0 cells at 0.74 to 0.92 MBq, iv after 72 hrs. An outline of the steps:
as §1

Another series has as its system Muscle tissue. The series can be described thus: Biodistribution in muscle of C57BL/6 mouse bearing mouse B16-F0 cells at 0.74 to 0.92 MBq, iv after 24 hrs. The method, boiled down:
as §1

A further series deals with Pancreas. Put plainly: Biodistribution in pancreas of C57BL/6 mouse bearing mouse B16-F0 cells at 0.74 to 0.92 MBq, iv after 24 hrs. The method, boiled down: as §1

`CCN(CC)CCNC(=O)c1ccc([125I])nc1.Cl.Cl`: the Drug uptake amounted to 3.78 % ID/g in series [1], 8.68 % ID/g in series [2], 3.55 % ID/g in series [3] and 6.79 % ID/g in series [4].
For the compound `CCN(CC)CCNC(=O)c1c[nH]c2ccc([125I])cc2c1=O.Cl.Cl`, the Drug uptake in series [5] is on record as 0.7 % ID/g; with Brain [8] it was 0.1 % ID/g; with Brain [9] it was 0.04 % ID/g. The results for the Ratio in series [6] and in series [7] were 23.5 and 68.5, respectively.
In the series on Bone marrow, `CCN(CC)CCNC(=O)c1cnc2cc([125I])ccc2n1.Cl.Cl` showed a Drug uptake of 4.58 % ID/g.
Regarding `CCN(CC)CCNC(=O)c1ccc2cc([125I])ccc2n1.Cl.Cl`, the Ratio in series [10] came to 7.26. Moreover, in the series with Liver, the Drug uptake came to 1.23 % ID/g.
Consider `CCN(CC)CCNC(=O)c1cc2cc([125I])ccc2[nH]1.Cl`, for which the Drug uptake in the series on Kidney is listed as 0.71 % ID/g; with Muscle tissue, 0.19 % ID/g; with Liver, 0.61 % ID/g; in the series with Pancreas, 0.09 % ID/g. Also, in [10], the Ratio amounted to 1.38.
